Key:
[1] = target: Telomerase reverse transcriptase (Homo sapiens, UniProt O14746); test: In vitro inhibitory activity of compound against telomerase
Procedure, shortened: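 Telomerase activity was measured by TRAP assay. Extension products were resolved on 10% nondenaturing polyacrylamide gel, stained with SYBR Green, and band intensity quantified by image analysis. IC50 was derived from the reduction in product signal.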

[2] = system: HL-60; test: In vitro antiproliferative activity of compound against HL-60 (human assay; assay type: functional, cell-based
Procedure, shortened: (§1)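 Cells grown for 3 days with compound, then growth read by sulforhodamine B (SRB) staining. IC50 taken as the dose giving 50% growth inhibition of the cultured cells.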

[3] = system: HEC-1B cell line; test: In vitro antiproliferative activity of compound against HEC-1-B (human endometrical caner ) cell line was determined by SRB assay; assay type: functional, cell-based; procedure, shortened: as §1
[4] = system: CAKI-2; test: In vitro antiproliferative activity of compound against Caki-2 (human renal caner ) cell line was determined by SRB assay; assay type: functional, cell-based; procedure, shortened: as §1
[5] = system: A549; test: In vitro antiproliferative activity of compound against […] (human lung caner ) cell line was determined by SRB assay; assay type: functional, cell-based; procedure, shortened: as §1
[6] = system: HT-29; test: In vitro antiproliferative activity of compound against HT-29 (human colon caner ) cell line aws determined by SRB assay; assay type: functional, cell-based
Procedure, shortened: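 Human tumour cell lines exposed to compound for 3 days, with growth measured by sulforhodamine B (SRB) staining. IC50 is the concentration that inhibits growth of 50% of the cultured cells.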

Chain of Telomerase reverse transcriptase (O14746 whole entry): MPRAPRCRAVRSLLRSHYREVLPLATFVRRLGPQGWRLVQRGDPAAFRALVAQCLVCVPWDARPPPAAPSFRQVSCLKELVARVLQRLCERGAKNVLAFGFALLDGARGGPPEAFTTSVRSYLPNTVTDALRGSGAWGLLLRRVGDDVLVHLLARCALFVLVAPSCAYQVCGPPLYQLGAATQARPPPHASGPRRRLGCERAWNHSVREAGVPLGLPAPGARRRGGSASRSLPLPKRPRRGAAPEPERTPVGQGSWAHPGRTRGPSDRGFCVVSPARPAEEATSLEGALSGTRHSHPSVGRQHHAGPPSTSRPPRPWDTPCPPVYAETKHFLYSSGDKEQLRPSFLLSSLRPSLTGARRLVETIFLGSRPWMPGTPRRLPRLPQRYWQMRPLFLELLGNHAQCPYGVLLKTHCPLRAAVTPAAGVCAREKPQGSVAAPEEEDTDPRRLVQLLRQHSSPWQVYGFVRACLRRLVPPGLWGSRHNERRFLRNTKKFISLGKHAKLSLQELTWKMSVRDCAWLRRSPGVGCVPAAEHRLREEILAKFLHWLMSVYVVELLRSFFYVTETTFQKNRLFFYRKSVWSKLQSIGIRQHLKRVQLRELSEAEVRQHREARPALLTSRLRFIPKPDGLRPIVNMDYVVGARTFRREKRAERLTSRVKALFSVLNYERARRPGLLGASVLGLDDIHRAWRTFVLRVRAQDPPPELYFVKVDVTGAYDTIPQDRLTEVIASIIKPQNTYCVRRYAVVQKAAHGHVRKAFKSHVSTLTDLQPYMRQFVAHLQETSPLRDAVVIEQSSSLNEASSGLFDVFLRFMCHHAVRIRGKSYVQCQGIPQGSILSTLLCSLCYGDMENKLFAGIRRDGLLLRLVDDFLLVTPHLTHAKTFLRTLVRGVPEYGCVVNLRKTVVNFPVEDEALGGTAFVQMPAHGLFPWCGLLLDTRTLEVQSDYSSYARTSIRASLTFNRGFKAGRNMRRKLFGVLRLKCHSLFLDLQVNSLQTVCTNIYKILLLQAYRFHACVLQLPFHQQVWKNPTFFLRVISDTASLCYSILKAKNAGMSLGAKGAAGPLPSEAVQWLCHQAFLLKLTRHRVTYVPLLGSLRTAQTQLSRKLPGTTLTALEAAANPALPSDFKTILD

IC50 [1] [µM] | SMILES | further results
79 | O=Cc1cccc(C(=O)Sc2cccc(Cl)c2)n1 | 
> 100 | COc1ccccc1SC(=O)c1cccc(C=O)n1 | 
56 | O=Cc1cccc(C(=O)Sc2ccc(Br)cc2)n1 | 
> 100 | CC(=O)Nc1ccc(SC(=O)c2cccc(C=O)n2)cc1 | 
33 | O=Cc1cccc(C(=O)Sc2ccc(Cl)cc2)n1 | 
91 | COc1ccc(SC(=O)c2cccc(C=O)n2)cc1 | 
69 | O=Cc1cccc(C(=O)Sc2ccc(F)c(F)c2)n1 | 
> 100 | O=Cc1cccc(C(=O)Oc2ccc(Cl)c(Cl)c2)n1 | 
76 | COc1cccc(SC(=O)c2cccc(C=O)n2)c1 | 
24 | O=Cc1cccc(C(=O)Sc2ccc(Cl)c(Cl)c2)n1 | IC50 [2]: 13 µM; IC50 [3]: 56.4 µM; IC50 [4]: > 300 µM; IC50 [5]: 56.9 µM
> 100 | Cc1ccccc1SC(=O)c1cccc(C=O)n1 | 
68 | O=Cc1cccc(C(=O)Sc2cc(Cl)ccc2Cl)n1 | 
64 | O=Cc1cccc(C(=O)Sc2cc(Cl)cc(Cl)c2)n1 | 
76 | Cc1cccc(SC(=O)c2cccc(C=O)n2)c1 | 
> 100 | Cc1ccc(SC(=O)c2cccc(C=O)n2)cc1 | 
77 | N#Cc1ccc(C=O)nc1SCc1c(Cl)cccc1Cl | IC50 [2]: 26.7 µM; IC50 [3]: 175 µM; IC50 [4]: > 300 µM; IC50 [5]: > 300 µM
75 | O=Cc1cccc(C(=O)Sc2ccc([N+](=O)[O-])cc2)n1 | 
84 | O=Cc1cccc(C(=O)Sc2ccccc2Cl)n1 | 
64 | O=Cc1cccc(C(=O)Sc2ccc(F)cc2)n1 | 
50 | O=Cc1cccc(C(=O)Sc2c(Cl)cc(Cl)cc2Cl)n1 | 
> 100 | O=Cc1cccc(C(=O)Nc2ccc(Cl)c(Cl)c2)n1 | 
79 | O=Cc1cccc(C(=O)Sc2c(Cl)cccc2Cl)n1 | 
 | CC[C@@]1(O)C(=O)OCc2c1cc1n(c2=O)Cc2cc3ccccc3nc2-1 [CAMPTOTHECIN] | IC50 [2]: 0.066 µM; IC50 [6]: 1.4 µM; IC50 [3]: 8.64 µM; IC50 [4]: 3.96 µM; IC50 [5]: 2.53 µM

Reference: ChEMBL document CHEMBL1136577, “Synthesis of 6-formyl-pyridine-2-carboxylate derivatives and their telomerase inhibitory activities” (Bioorg Med Chem Lett, 2003)
